# Data as given in ChEMBL document CHEMBL3526051 (Drug Metab Dispos, 2012).
# Tests used:
# Histone deacetylase 1 = Histone deacetylase 1 (Homo sapiens, UniProt Q13547); experiment: Inhibition of HDAC1 (unknown origin) expressed in HEK293 cells using [3H]acetylated human histone H4 peptide as substrate by scintillation counting; type: cell-based
# Histone deacetylase 2 = Histone deacetylase 2 (Homo sapiens, UniProt Q92769); experiment: Inhibition of flag-tagged HDAC2 (unknown origin) expressed in SF21 cells using [3H]acetylated human histone H4 peptide as substrate by scintillation counting
# Chain of Histone deacetylase 2 (Q92769 whole entry): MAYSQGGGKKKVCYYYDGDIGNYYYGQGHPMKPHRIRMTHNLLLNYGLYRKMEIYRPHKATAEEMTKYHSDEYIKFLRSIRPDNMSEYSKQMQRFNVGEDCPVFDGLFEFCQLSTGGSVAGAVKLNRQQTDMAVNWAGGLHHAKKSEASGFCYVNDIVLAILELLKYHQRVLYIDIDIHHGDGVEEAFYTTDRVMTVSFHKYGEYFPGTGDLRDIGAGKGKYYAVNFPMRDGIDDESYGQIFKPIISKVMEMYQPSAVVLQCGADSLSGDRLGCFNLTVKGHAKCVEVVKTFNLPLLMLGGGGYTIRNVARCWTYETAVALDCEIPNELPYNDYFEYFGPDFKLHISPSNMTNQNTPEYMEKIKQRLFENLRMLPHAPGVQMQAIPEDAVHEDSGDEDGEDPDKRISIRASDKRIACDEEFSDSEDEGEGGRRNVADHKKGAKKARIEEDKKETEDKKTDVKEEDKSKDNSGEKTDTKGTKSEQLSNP
# Histone deacetylase 3 = Histone deacetylase 3 (Homo sapiens, UniProt O15379); experiment: Inhibition of HDAC3 (unknown origin) expressed in HEK293 cells using [3H]acetylated human histone H4 peptide as substrate by scintillation counting
# Chain of Histone deacetylase 3 (O15379 whole entry): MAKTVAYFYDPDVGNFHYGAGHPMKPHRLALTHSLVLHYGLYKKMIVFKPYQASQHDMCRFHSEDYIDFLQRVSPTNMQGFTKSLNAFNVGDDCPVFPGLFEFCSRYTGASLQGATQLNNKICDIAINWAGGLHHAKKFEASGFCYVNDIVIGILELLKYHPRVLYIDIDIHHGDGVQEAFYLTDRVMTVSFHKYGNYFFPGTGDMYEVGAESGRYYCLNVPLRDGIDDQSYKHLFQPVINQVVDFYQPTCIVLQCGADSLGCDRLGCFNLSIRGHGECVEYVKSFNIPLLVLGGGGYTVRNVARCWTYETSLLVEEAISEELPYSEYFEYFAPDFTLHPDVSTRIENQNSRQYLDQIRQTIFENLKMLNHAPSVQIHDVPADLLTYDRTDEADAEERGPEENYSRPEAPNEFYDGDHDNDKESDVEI
# Histone deacetylase 4 = Histone deacetylase 4 (Homo sapiens, UniProt P56524); experiment: Inhibition of HDAC4 (unknown origin) expressed in HEK293 cells using [3H]acetylated human histone H4 peptide as substrate by scintillation counting
# Chain of Histone deacetylase 4 (P56524 whole entry): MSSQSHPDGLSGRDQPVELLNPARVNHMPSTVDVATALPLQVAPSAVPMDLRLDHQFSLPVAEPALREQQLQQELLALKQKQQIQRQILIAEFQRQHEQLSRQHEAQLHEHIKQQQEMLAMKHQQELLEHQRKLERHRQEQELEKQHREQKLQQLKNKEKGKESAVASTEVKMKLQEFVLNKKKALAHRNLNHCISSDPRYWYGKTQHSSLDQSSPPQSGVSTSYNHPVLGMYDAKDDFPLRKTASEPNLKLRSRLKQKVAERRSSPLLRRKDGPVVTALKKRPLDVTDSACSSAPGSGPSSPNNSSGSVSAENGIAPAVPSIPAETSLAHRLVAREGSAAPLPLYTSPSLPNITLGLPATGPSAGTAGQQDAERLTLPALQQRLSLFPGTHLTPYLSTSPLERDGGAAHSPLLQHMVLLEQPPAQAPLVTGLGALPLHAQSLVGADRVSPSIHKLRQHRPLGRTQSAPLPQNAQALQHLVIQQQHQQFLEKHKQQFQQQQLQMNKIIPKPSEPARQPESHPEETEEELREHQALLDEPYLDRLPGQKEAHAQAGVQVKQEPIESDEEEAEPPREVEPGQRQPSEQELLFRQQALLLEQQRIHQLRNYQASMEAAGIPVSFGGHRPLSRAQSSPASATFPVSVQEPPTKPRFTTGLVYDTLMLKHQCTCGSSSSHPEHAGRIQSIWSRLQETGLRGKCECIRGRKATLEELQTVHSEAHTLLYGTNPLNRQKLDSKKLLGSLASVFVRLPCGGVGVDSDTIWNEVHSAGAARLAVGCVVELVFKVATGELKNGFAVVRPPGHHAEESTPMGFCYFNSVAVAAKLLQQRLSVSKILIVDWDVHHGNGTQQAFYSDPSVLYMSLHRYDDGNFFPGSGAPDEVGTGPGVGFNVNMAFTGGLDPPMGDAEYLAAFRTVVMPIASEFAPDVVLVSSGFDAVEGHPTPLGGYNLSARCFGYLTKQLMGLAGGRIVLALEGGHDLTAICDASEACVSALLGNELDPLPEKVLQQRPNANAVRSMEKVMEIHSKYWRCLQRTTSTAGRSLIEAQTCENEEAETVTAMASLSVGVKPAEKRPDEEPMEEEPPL
# [1] = biological target: T1, Protein deacetylase HDAC6 (Homo sapiens, UniProt Q9UBN7); experiment: Inhibition of HDAC6 (unknown origin) expressed in HEK293 cells using [3H]acetylated human histone H4 peptide as substrate by scintillation counting
# T1 sequence (Q9UBN7 whole entry): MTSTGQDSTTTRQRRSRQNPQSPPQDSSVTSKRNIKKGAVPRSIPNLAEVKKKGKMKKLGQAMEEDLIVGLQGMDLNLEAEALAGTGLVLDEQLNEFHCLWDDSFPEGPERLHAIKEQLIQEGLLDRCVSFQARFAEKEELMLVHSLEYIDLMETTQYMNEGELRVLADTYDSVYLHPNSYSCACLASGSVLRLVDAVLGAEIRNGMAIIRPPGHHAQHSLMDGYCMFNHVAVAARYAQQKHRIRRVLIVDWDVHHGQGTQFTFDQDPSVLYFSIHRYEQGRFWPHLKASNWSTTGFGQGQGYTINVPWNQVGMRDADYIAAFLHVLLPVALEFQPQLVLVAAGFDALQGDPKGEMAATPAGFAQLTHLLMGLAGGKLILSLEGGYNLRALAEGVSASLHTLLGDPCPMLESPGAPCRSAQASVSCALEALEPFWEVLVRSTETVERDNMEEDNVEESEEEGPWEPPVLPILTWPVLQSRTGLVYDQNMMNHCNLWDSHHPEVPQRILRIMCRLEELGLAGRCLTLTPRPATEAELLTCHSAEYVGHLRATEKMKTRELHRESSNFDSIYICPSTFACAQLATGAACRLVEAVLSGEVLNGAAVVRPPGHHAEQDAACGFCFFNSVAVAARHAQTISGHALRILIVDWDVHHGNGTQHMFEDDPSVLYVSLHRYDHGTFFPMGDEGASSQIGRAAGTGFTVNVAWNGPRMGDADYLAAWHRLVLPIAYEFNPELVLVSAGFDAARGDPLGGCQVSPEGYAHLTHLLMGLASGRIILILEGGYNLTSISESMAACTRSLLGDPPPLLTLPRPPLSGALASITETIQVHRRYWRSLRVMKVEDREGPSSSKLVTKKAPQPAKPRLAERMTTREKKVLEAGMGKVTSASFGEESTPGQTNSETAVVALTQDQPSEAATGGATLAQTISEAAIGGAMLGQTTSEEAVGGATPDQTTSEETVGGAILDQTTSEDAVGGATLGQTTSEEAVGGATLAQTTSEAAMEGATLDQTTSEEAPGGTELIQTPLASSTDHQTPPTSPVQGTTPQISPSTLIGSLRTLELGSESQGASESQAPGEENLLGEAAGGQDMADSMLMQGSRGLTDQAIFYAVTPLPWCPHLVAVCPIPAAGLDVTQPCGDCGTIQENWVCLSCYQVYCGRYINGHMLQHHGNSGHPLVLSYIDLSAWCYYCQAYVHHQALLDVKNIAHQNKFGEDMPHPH
# Histone deacetylase 8 = biological target: T2, Histone deacetylase 8 (Homo sapiens, UniProt Q9BY41); experiment: Inhibition of his-strep-tagged HDAC8 (unknown origin) expressed in SF9 cells using [3H]acetylated human histone H4 peptide as substrate by scintillation counting
# T2 sequence (Q9BY41 whole entry): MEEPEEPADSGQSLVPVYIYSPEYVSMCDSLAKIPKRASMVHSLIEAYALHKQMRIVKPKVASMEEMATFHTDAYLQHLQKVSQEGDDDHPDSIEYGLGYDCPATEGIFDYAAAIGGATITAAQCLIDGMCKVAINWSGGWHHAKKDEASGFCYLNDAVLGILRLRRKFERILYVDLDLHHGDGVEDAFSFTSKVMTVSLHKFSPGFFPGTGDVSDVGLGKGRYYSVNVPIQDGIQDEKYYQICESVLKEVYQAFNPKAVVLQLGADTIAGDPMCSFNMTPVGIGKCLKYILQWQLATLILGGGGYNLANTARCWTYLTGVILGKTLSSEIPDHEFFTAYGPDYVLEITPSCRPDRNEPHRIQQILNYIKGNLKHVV
# CYP1A2 = CYP1A2 (Homo sapiens, UniProt P05177); experiment: Activity of recombinant human CYP1A2 expressed in Escherichia coli JM109 co-expressing P450 reductase assessed as enzyme-mediated drug metabolism measured as compound remaining after 1 hr by LC-MS analysis; type: ADME; details: read-out: Stability
# In short: (§1)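 Whole E. coli cells were diluted in PSE buffer (50 mM KH2PO4, 250 mM sucrose, 0.25 mM EDTA, pH 7.4) to 100 mg/ml wet biomass. Each suspension was mixed with DL-isocitrate and substrate stock (5 mg/ml in ACN/DMSO 19:1) in aerated caps. Incubation was at 30°C, 1100 rpm for 0.5 or 1 h. Reactions were stopped with ACN/methanol (1:1) and centrifuged, and the supernatant was analysed by LC-MS.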
# CYP1B1 = CYP1B1 (Homo sapiens, UniProt Q16678); experiment: Activity of recombinant human CYP1B1 expressed in Escherichia coli JM109 co-expressing P450 reductase assessed as enzyme-mediated drug metabolism measured as compound remaining after 1 hr by LC-MS analysis; type: ADME; details: read-out: Stability; in short: as §1
# CYP2A6 = CYP2A6 (Homo sapiens, UniProt P11509); experiment: Activity of recombinant human CYP2A6 expressed in Escherichia coli JM109 co-expressing P450 reductase assessed as enzyme-mediated drug metabolism measured as compound remaining after 1 hr by LC-MS analysis; type: ADME; details: read-out: Stability; in short: as §1
# Chain of CYP2A6 (P11509 whole entry): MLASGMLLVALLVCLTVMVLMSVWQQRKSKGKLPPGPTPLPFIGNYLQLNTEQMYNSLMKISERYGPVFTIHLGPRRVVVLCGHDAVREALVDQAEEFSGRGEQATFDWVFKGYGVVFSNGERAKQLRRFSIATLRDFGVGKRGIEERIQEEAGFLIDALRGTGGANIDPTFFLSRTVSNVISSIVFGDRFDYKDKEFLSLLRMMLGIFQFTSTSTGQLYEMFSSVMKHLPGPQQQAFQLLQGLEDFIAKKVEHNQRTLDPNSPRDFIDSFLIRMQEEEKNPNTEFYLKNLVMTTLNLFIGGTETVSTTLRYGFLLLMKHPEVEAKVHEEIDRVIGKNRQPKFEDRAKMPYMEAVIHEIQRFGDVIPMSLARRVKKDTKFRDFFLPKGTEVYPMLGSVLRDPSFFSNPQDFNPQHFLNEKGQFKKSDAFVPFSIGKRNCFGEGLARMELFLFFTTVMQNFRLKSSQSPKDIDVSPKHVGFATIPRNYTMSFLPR
# CYP2C8 = CYP2C8 (Homo sapiens, UniProt P10632); experiment: Activity of recombinant human CYP2C8 expressed in Escherichia coli JM109 co-expressing P450 reductase assessed as enzyme-mediated drug metabolism measured as compound remaining after 1 hr by LC-MS analysis; type: ADME; details: read-out: Stability; in short: as §1
# Chain of CYP2C8 (P10632 whole entry): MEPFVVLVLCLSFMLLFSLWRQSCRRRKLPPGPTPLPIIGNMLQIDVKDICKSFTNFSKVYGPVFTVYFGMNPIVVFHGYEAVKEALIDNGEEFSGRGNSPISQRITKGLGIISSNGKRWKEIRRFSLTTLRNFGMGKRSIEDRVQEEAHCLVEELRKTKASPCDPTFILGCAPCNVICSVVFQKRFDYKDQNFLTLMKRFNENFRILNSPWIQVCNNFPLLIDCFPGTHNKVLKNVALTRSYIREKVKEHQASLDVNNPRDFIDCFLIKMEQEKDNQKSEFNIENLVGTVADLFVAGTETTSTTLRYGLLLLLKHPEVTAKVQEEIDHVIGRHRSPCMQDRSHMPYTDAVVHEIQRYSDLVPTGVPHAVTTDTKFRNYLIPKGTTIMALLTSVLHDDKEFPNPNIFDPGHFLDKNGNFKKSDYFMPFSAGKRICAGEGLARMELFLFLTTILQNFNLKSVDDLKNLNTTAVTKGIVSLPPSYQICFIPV
# CYP2C9 = CYP2C9 (Homo sapiens, UniProt P11712); experiment: Activity of recombinant human CYP2C9 expressed in Escherichia coli JM109 co-expressing P450 reductase assessed as enzyme-mediated drug metabolism measured as compound remaining after 1 hr by LC-MS analysis; type: ADME; details: read-out: Stability; in short: as §1
# CYP2C18 = CYP2C18 (Homo sapiens, UniProt P33260); experiment: Activity of recombinant human CYP2C18 expressed in Escherichia coli JM109 co-expressing P450 reductase assessed as enzyme-mediated drug metabolism measured as compound remaining after 1 hr by LC-MS analysis; type: ADME; details: read-out: Stability; in short: as §1
# CYP2C19 = CYP2C19 (Homo sapiens, UniProt P33261); experiment: Activity of recombinant human CYP2C19 expressed in Escherichia coli JM109 co-expressing P450 reductase assessed as enzyme-mediated drug metabolism measured as compound remaining after 1 hr by LC-MS analysis; type: ADME; details: read-out: Stability; in short: as §1
# CYP2D6 [2] = biological target: T3, CYP2D6 (Homo sapiens, UniProt P10635); experiment: Activity of recombinant human CYP2D6 expressed in Escherichia coli JM109 co-expressing P450 reductase assessed as enzyme-mediated drug metabolism measured as compound remaining after 1 hr by LC-MS analysis; type: ADME; details: read-out: Stability; in short: as §1
# T3 sequence (P10635 whole entry): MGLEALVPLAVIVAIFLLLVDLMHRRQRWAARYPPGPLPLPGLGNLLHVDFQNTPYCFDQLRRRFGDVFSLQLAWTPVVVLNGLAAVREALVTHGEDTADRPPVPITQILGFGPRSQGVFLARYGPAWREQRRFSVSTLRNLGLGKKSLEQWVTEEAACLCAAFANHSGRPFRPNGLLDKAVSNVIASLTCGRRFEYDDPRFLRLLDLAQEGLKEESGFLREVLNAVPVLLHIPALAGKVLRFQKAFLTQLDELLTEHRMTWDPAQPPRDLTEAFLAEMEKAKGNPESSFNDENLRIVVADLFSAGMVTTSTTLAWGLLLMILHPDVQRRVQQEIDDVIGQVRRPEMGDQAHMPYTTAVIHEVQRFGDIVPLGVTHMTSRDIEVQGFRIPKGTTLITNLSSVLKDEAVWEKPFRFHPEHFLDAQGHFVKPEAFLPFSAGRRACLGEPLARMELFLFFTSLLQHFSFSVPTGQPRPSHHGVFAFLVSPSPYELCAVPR
# CYP2E1 = CYP2E1 (Homo sapiens, UniProt P05181); experiment: Activity of recombinant human CYP2E1 expressed in Escherichia coli JM109 co-expressing P450 reductase assessed as enzyme-mediated drug metabolism measured as compound remaining after 1 hr by LC-MS analysis; type: ADME; details: read-out: Stability; in short: as §1
# CYP3A4 [3] = biological target: T4, CYP3A4 (Homo sapiens, UniProt P08684); experiment: Activity of recombinant human CYP3A4 expressed in Escherichia coli JM109 co-expressing P450 reductase assessed as enzyme-mediated drug metabolism measured as compound remaining after 1 hr by LC-MS analysis; type: ADME; details: read-out: Stability; in short: as §1
# T4 sequence (P08684 whole entry): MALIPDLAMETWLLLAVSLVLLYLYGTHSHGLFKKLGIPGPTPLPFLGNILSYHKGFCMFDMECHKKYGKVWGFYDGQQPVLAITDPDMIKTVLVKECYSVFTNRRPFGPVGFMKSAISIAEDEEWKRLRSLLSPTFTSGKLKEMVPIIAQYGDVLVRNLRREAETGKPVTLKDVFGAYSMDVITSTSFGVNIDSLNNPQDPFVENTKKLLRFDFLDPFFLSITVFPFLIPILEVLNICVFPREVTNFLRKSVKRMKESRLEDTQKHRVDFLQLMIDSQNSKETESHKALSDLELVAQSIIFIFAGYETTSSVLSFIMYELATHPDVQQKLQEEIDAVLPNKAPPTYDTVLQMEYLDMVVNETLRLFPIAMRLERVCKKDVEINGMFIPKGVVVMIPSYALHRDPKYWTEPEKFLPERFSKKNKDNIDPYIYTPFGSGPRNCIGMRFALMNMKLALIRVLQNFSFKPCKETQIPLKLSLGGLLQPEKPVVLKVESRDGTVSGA
# CYP3A4 [4] = biological target: T4, CYP3A4; experiment: Activity of recombinant human CYP3A4 expressed in Escherichia coli JM109 co-expressing P450 reductase assessed as enzyme-mediated drug metabolism measured as compound remaining after 1 hr by LC-MS analysis in presence of cytochrome b5; type: ADME; details: read-out: Stability; in short: as §1
# CYP3A5 = CYP3A5 (Homo sapiens, UniProt P20815); experiment: Activity of recombinant human CYP3A5 expressed in Escherichia coli JM109 co-expressing P450 reductase assessed as enzyme-mediated drug metabolism measured as compound remaining after 1 hr by LC-MS analysis; type: ADME; details: read-out: Stability; in short: as §1
# CYP4A11 = CYP4A11 (Homo sapiens, UniProt Q02928); experiment: Activity of recombinant human CYP4A11 expressed in Escherichia coli JM109 co-expressing P450 reductase assessed as enzyme-mediated drug metabolism measured as compound remaining after 1 hr by LC-MS analysis; type: ADME; details: read-out: Stability; in short: as §1
# [5] = Drug metabolism in Escherichia coli JM109 assessed as compound remaining after 1 hr by LC-MS analysis; type: ADME, organism-based; details: read-out: Stability; in short: as §1
# CYP3A4 [6] = biological target: T4, CYP3A4; experiment: Activity of recombinant human CYP3A4 expressed in supersomes assessed as enzyme-mediated drug metabolism measured as compound remaining at 10 uM after 1 hr by LC-MS analysis; type: ADME; details: read-out: Stability
# In short: (§2)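 Insect-cell Supersomes coexpressing the rh P450 and rh P450 reductase were incubated with 10 µM substrate in 185 mM HEPES pH 7.5. The mix contained 6.65 mM MgCl2, 0.5 mM NADP, 2.54 mM DL-isocitrate and isocitric dehydrogenase. The reaction was started with the NADPH-regenerating system and run 1 h at 30°C without shaking. It was extracted with 1 volume ACN, centrifuged at 21,000g, and the supernatant analysed by LC-MS.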
# CYP2D6 [7] = biological target: T3, CYP2D6; experiment: Activity of recombinant human CYP2D6 expressed in supersomes assessed as enzyme-mediated drug metabolism measured as compound remaining at 10 uM after 1 hr by LC-MS analysis; type: ADME; details: read-out: Stability; in short: as §2
# CYP2B6 = CYP2B6 (Homo sapiens, UniProt P20813); experiment: Activity of recombinant human CYP2B6 expressed in Escherichia coli JM109 co-expressing P450 reductase assessed as enzyme-mediated drug metabolism measured as compound remaining after 1 hr by LC-MS analysis; type: ADME; details: read-out: Stability; in short: as §1
# CYP1A1 = CYP1A1 (Homo sapiens, UniProt P04798); experiment: Activity of recombinant human CYP1A1 expressed in Escherichia coli JM109 co-expressing P450 reductase assessed as enzyme-mediated drug metabolism measured as compound remaining after 1 hr by LC-MS analysis; type: ADME; details: read-out: Stability; in short: as §1
# Chain of CYP1A1 (P04798 whole entry): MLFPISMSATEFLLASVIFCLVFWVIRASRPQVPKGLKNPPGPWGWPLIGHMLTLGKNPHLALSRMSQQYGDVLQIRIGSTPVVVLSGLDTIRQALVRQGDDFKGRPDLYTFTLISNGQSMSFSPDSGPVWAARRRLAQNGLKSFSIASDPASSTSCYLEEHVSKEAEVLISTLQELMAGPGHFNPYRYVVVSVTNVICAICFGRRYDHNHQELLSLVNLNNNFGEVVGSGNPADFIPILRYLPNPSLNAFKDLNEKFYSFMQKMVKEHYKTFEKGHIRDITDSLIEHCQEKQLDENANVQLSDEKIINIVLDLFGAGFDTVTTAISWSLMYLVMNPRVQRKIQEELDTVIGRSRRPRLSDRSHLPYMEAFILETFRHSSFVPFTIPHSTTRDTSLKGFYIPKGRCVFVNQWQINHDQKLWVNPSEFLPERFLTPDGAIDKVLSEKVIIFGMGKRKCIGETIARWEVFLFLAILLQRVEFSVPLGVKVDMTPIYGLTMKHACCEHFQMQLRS
# Chain of Histone deacetylase 1 (Q13547 whole entry): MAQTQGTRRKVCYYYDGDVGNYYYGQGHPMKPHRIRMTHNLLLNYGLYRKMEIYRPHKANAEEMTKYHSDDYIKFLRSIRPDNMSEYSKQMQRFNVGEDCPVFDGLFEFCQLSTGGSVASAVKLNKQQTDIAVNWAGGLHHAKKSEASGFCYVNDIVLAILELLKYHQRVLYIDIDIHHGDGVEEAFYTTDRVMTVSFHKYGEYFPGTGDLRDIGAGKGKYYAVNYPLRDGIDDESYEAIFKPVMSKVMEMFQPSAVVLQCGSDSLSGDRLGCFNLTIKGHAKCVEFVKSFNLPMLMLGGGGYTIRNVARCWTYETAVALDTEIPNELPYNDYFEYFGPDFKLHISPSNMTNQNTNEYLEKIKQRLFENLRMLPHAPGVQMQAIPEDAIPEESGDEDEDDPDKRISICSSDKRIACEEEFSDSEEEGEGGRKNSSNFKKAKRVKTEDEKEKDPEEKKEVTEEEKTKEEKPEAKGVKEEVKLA
Structure (SMILES),IC50 (Histone deacetylase 1),IC50 (Histone deacetylase 2),IC50 (Histone deacetylase 3),IC50 (Histone deacetylase 4),IC50 [1],IC50 (Histone deacetylase 8),also measured
Cc1[nH]c2cc(O)ccc2c1CCNCc1ccc(/C=C/C(N)=O)cc1,4.6 µM,27 µM,3.3 µM,4.6 µM,4.9 µM,6.8 µM,–
C[C@@]12Nc3ccccc3[C@]1(O)CCN2Cc1ccc(/C=C/C(N)=O)cc1,0.97 µM,6 µM,0.93 µM,1 µM,1.1 µM,23 µM,–
C[C@@]12Nc3ccccc3[C@]1(O)CCN2Cc1ccc(/C=C/C(=O)NO)cc1,0.14 µM,1.5 µM,0.18 µM,0.23 µM,0.062 µM,0.92 µM,–
Cc1[nH]c2ccccc2c1CCNCc1ccc(/C=C/C(N)=O)cc1,11 µM,29 µM,22 µM,18 µM,> 30 µM,22 µM,–
Cc1[nH]c2ccccc2c1CCNCc1ccc(/C=C/C(=O)NO)cc1 [PANOBINOSTAT],–,–,–,–,–,–,"remaining at 1 h (CYP1A2): 72%; remaining at 1 h (CYP1B1): 79%; remaining at 1 h (CYP2A6): 81%; remaining at 1 h (CYP2C8): 63%; remaining at 1 h (CYP2C9): 34%; remaining at 1 h (CYP2C18): 56%; remaining at 1 h (CYP2C19): 80%; remaining at 1 h (CYP2D6 [2]): 44%; remaining at 1 h (CYP2E1): 50%; remaining at 1 h (CYP3A4 [3]): 37%; remaining at 1 h (CYP3A4 [4]): 45%; remaining at 1 h (CYP3A5): 73%; remaining at 1 h (CYP4A11): 59%; remaining at 1 h [5]: 55%; remaining at 1 h, 10 µM (CYP3A4 [6]): 94%; remaining at 1 h, 10 µM (CYP2D6 [7]): 94%; remaining at 1 h (CYP2B6): 62%; remaining at 1 h (CYP1A1): 61%"
